High-throughput results: PubChem BioAssay, The Scripps Research Institute Molecular Screening Center
Hits are enriched below; roughly 3.9% of the tested compounds scored in any of these assays.
TAAR1 antagonist: human TAAR1 antagonism; CHO RD-HGA16 TAAR1, Fluo-8 calcium fluorescence, antagonist; inhibition, % at 3 µM; actives 1.5% (n = 360,000);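 active = inhibition above a per-plate cutoff, the mean inhibition of test compounds on that plate plus 3 SD, cut at about 49% in these data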;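 also: 0% = DMSO plus EC80 beta-PEA response and 100% = DMSO alone without agonist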
Target sequence (Q96RJ0 whole entry, looked up): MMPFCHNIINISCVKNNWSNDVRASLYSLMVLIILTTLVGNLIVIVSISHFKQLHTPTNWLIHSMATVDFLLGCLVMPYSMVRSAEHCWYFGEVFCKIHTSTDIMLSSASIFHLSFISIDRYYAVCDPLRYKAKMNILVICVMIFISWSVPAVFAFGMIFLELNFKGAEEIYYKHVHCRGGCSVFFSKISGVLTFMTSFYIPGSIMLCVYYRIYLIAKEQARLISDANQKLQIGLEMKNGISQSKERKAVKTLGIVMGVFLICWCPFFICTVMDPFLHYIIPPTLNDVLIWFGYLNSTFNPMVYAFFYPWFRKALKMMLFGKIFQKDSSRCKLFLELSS
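Test system – hTAAR1-expressing CHO RD-HGA16 cells, Gα16-coupled · Also added – β-PEA at EC80 concentration, post-compound challenge · Compound – 3 µM, single point · Incubation – dye loading 75 min at 37 °C, then 30 min room temperature · Measured by – Fluo-8 intracellular calcium dye fluorescence, real-time kinetic reads · Benchmarks – vehicle and agonist controls · Replicates – singlicate, one well per test compound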
OX1R antag-1: OX1R (human) antagonism; OX1R-expressing cells, FRET antagonist read-out; O43613; inhibition, % at 6.6 µM; actives 1.8% (n = 330,000); AID 485270; in the data active = inhibition mostly above about 38%, no sharp cut-off; inactive = mostly below about 40%;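 also: 0% = agonist challenge alone and 100% = reference antagonist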
Target sequence (O43613 whole entry, looked up): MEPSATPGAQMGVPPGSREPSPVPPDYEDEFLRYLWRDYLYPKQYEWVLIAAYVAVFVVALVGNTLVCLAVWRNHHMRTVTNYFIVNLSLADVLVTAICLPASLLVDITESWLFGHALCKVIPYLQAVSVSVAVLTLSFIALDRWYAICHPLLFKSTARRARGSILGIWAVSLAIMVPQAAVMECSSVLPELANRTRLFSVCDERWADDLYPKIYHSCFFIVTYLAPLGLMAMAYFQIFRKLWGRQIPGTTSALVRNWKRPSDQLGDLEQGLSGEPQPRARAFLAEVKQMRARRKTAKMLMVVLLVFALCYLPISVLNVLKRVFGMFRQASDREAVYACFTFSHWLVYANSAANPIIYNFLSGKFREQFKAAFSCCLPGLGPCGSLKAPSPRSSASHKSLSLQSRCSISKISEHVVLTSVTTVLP
TAAR1 ag: agonists of human TAAR1; Q96RJ0; activation, % at 3 µM; actives 0.99% (n = 360,000); CHO RD-HGA16 TAAR1, Fluo-8 calcium fluorescence; vehicle wells 0%, saturating PEA agonist 100%;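 active = activation above the mean activation of all test compounds in the run plus 3 SD, cut at about 38% in these data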
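test system = CHO RD-HGA16 cells carrying human TAAR1 plus Gα16 | schedule = 17-24 h seeding, 75 min 37 °C dye, 30 min RT | compound dosing = 3 µM single concentration | control set = DMSO and PEA EC100 | replicates = n 1 | signal = Fluo-8 fluorescence, 5 s baseline then 140 s kinetic read | measure = percent activation vs PEA EC100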
OX1R antag-2: antagonists of human orexin 1 receptor; actives 0.43% (n = 330,000); inhibition, % at 5 µM; O43613; CHO/OX1R cells, Fluo-8 calcium fluorescence, orexin A;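 active = inhibition above its plate's threshold, mean inhibition of all tested compounds on the plate plus 3 SD, cut at about 37% in these data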;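 also: 0% = orexin A challenge wells and 100% = SB-334867-A antagonist wells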
CHO parental Ca: counter-screen: ATP calcium response change in parental CHO cells | parental CHO-K1, ATP-induced calcium, Fluo-8 fluorescence | actives 0.63% (n = 330,000) | inhibition, % at 5.6 µM | AID 463079;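 active = inhibition above that plate's mean sample inhibition plus 3 SD, cut at about 26% in these data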;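 also: 0% = ATP-challenged DMSO wells and 100% = DMSO wells without ATP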
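Measured by: calcium-sensitive Fluo-8 fluorescence / Test system: CHO parental line / Controls: ATP-challenged DMSO wells low, unchallenged DMSO wells high / Measure: % inhibition / Compound: single nominal dose of 5.6 µM per compound / Replicates: single well per compound, no replicates / Reagent: ATP as calcium-mobilizing challenge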
TAAR1 nonsel count: nonselective antagonist in TAAR1 antagonist counter-screen. counterscreen cell line, calcium fluorescence, antagonist mode. shares compounds with TAAR1 antagonist. actives 77% (n = 2,400). inhibition, % at 3 µM; in the data active = inhibition above about 22%;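 also: CHO-Ga16 host cells stimulated with ATP at an EC80 level; 0% = agonist EC80 plus vehicle and 100% = vehicle without agonist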
TAAR1 ant conf: human TAAR1 antagonism, confirmed | inhibition, % at 3 µM | TAAR1-expressing cells, fluorescence antagonist read-out | actives 40% (n = 2,400) | AID 651785 | shares compounds with TAAR1 antagonist; in the data active = inhibition above about 49%;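 also: CHO-Ga16 host cells challenged with agonist PEA near its EC80; 0% = agonist at EC80 plus vehicle and 100% = vehicle with no agonist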
Ga16 nonsel ag: nonselective Ga16 agonist in TAAR1 antagonist counter-screen; AID 651953; shares compounds with TAAR1 antagonist; activation, % at 3 µM; Ga16-expressing cells, calcium fluorescence, agonist counterscreen; actives 18% (n = 2,400); in the data active = activation above about 12%;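 also: 0% = vehicle wells and 100% = saturating stimulus response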
TAAR1 ag counter: TAAR1 agonism, antagonist counter-screen; shares compounds with TAAR1 antagonist; hTAAR1 cell line, fluorescence activation, agonist mode; activation, % at 3 µM; actives 2% (n = 2,400); in the data active = activation above about 37%;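 also: CHO cells stably expressing TAAR1 with calcium dye readout; 0% = DMSO vehicle and 100% = full agonist response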
* hit, by the source's call; x = not tested or not shown.

SMILES	TAAR1 antagonist	OX1R antag-1	TAAR1 ag	OX1R antag-2	CHO parental Ca	TAAR1 nonsel count	TAAR1 ant conf	Ga16 nonsel ag	TAAR1 ag counter
O=C(NCCN1CCOCC1)c1ccc(/C=C2\Sc3ccccc3N(Cc3ccccc3F)C2=O)cc1	69.1*	12.8	11.7	14.4	-8.8	33.7*	49.8*	13.0*	14.6
COC(=O)C1=C(C)N(Cc2ccc(C(F)(F)F)cc2)C(=NCc2ccccc2)NC1c1ccc(C(F)(F)F)cc1 (stereo unspecified)	54.9*	x	23.2	x	x	40.7*	33.1	21.0*	43.6*
CCCCCC(=O)Nc1ccc(S(=O)(=O)NC2=NCCCCC2)cc1	1.8	-5.5	1.7	-6.4	6.9	x	x	x	x
C[C@@]12C(=O)N(Cc3ccc(-c4ccccc4)cc3)CC(=O)N1[C@H](/C=C/c1ccccc1)[C@@H]1C(=O)N(c3ccccc3)C(=O)[C@@H]12	53.9*	11.5	10.1	-25.7	-22.2	30.2*	30.1	3.4	3.5
C[C@@H](NC(=O)c1nc[nH]c1C(=O)NCC(=O)OCc1ccccc1)c1ccccc1	67.9*	19.7	15.2	-43.4	-17.8	32.5*	54.7*	8.3	9.9
COC(=O)C1=C(C)N(Cc2ccc(F)cc2)C(=S)NC1c1cccc(OC)c1 (stereo unspecified)	57.1*	x	-1.3	x	x	23.7*	40.9	1.6	3.2
COC(=O)c1ccc(CN2C(=O)[C@]3(OCCC=C[C@H]3C)c3cc(OC)ccc32)cc1	-34.4	x	0.1	x	x	x	x	x	x
COc1ccccc1CNC(=O)c1cc(C2CC2)nc2c1cnn2C(C)C	19.7	9.1	-1.1	-39.5	-32.1	x	x	x	x
COc1ccc(CCC(=O)NCCS(=O)(=O)N2CCN(c3ccc(OC)cc3)CC2)cc1	62.2*	12.8	19.2	-8.2	-23.8	28.9*	54.0*	15.3*	16.7
CCN=C1SC(C(=O)Nc2cccc(Br)c2)CC(=O)N1CC (stereo unspecified)	75.5*	15.2	21.5	-10.8	-11.0	37.3*	62.9*	10.9	10.2
Cc1nn(C2CCS(=O)(=O)C2)c(Cl)c1/C=C/C(=O)OCC(=O)Nc1ccccc1OC(F)F (stereo unspecified)	3.7	5.8	2.5	8.3	-14.7	x	x	x	x
COCCn1c(SCC(=O)Nc2ccc3c(c2)OCCO3)nnc1-c1ccncc1	2.0	18.9	1.7	0.8	-8.0	x	x	x	x
O=C1NC(Cc2ccccc2)c2nc3cc(Cl)ccc3c(=O)n2-c2ccccc21 (stereo unspecified)	29.1	7.7	7.2	-12.7	-11.7	x	x	x	x
COC(=O)c1cc2c(c3c4cc(OC)ccc4n(S(=O)(=O)c4ccc(F)cc4)c13)C(=O)N(Cc1ccccc1)C2	-39.7	x	0.2	x	x	x	x	x	x
COc1ccc(OC)c(N(CC(=O)NCc2ccccc2)S(=O)(=O)c2ccc(OC)c(OC)c2)c1	50.9*	39.4	14.0	-13.7	-16.4	21.6*	35.8	9.1	7.8
Cc1ccc(C(C(=O)NCc2ccccc2)N(Cc2ccco2)C(=O)c2snc(C(N)=O)c2N)o1 (stereo unspecified)	70.8*	23.7	14.3	-37.2	-26.9	29.8*	56.2*	7.7	11.8
COc1cc(C(=O)Nc2cccc(-n3cnnn3)c2)cc(OC)c1OC	2.1	27.8	6.5	-14.7	-12.0	x	x	x	x
N#C/C(=C\c1ccc([N+](=O)[O-])o1)C(=O)Nc1ccc(F)cc1	12.9	31.0	2.6	6.7	7.6	x	x	x	x
O=C(Nc1ccc(Br)cc1F)c1ccc2c(c1)OCCO2	-5.0	41.2	-1.6	-12.4	8.3	x	x	x	x
NS(=O)(=O)c1ccc(OCCCN2CCC(C(O)(c3ccccc3)c3ccccc3)CC2)cc1	-4.1	x	5.6	x	x	x	x	x	x
O=c1n(Cc2ccc(Cl)cc2)c2sc3c(c2c2ncnn12)CCCC3	66.3*	9.0	7.2	-34.4	-29.5	19.7	35.5	8.8	16.2
O=S(=O)(c1cccs1)N1CCCc2nc(-c3ccc(F)cc3)ccc21	53.3*	x	-0.6	x	x	33.2*	37.0	6.1	0.8
CC(C)c1c(C(=O)N/N=C/c2c[nH]c3ccccc23)nnn1-c1nonc1N	75.5*	2.8	33.5	25.1	24.7	40.0*	61.7*	17.5*	17.9
Cc1ccc(S(=O)(=O)NC(C(=O)Oc2ccc3c(C)c(Cl)c(=O)oc3c2)c2ccccc2)cc1 (stereo unspecified)	12.5	1.8	5.2	-18.5	-4.4	x	x	x	x
Cc1nc(-c2cccc(NC(=O)c3ccc(-n4cccn4)cc3)c2)cs1	62.9*	51.6*	28.5	-12.9	-12.1	21.7*	47.3	10.7	8.2
SMILES	TAAR1 antagonist	OX1R antag-1	TAAR1 ag	OX1R antag-2	CHO parental Ca	TAAR1 nonsel count	TAAR1 ant conf	Ga16 nonsel ag	TAAR1 ag counter
CC(=O)c1ccc(NC(=O)NNS(=O)(=O)c2ccc([N+](=O)[O-])cc2)cc1	-7.2	42.9	3.5	-3.2	-4.9	x	x	x	x
CCNC(=O)C1(C)CCCN(C(=O)c2ccc3c(c2)C(C)(C)CCC3(C)C)C1 (stereo unspecified)	-6.5	x	1.8	x	x	x	x	x	x
CCN=C1SC(C(=O)Nc2ccc(Cl)c(Cl)c2)CC(=O)N1CC (stereo unspecified)	80.3*	10.2	28.1	-5.3	-2.2	44.2*	65.9*	13.3*	15.1
COCCN(C(=O)Cc1cccs1)C(C(=O)NCc1ccc(OC)cc1)c1ccc(C(C)C)cc1 (stereo unspecified)	64.3*	11.4	15.1	20.4	13.7	29.2*	54.4*	10.3	12.9
COc1ccccc1/C=C/C=N/NC(=O)c1cc(-c2ccco2)[nH]n1	38.5	30.8	5.7	-12.6	-50.7	x	x	x	x
CC(=O)c1ccc(NC(=O)c2ccc(CSc3ccccc3)o2)cc1	95.4*	41.8	3.9	-15.9	-6.8	28.1*	79.7*	4.9	-1.5
CCCn1c(=O)c(C(=O)Nc2ncccc2O)c(O)c2ccccc21	6.4	x	-0.7	x	x	x	x	x	x
O=C1Nc2ccc(Br)cc2C1=C1CCCCC1	75.8*	2.8	12.7	-1.3	-16.5	17.5	36.2	6.3	7.4
O=C(N/N=C/c1c[nH]c2ccc(Br)cc12)c1ccn(Cc2ccc(Cl)cc2)n1	62.1*	14.2	16.2	-16.7	-1.1	23.9*	41.9	4.2	11.4
Cc1c(F)cccc1NS(=O)(=O)c1ccc(N2CCCC2=O)cc1	-8.1	x	2.3	x	x	x	x	x	x
